In ChEMBL document CHEMBL4513216, “Probing the Open Global Health Chemical Diversity Library for Multistage-Active Starting Points for Next-Generation Antimalarials” (ACS Infect Dis, 2020) one finds cytotoxicity data, which are given here for 71 compounds.

This data set is described as follows: Toxicity liver stage against HepG2, at 10uM. Type of data set: cell-based. On the set-up: test concentration 10 uM, cell line HepG2-A16-CD81EGFP. The note with it: human, HepG2-A16-CD81EGFP cells; read-out: INHIBITION
The procedure, abridged: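 Uninfected HepG2-A16-CD81EGFP cells, 3 × 10^3 per well, 1536-well, plated on prespotted compound at 10 μM final, parasite-free screening media added to match infected plates; puromycin 10 μM positive, DMSO 0.5% negative; run in parallel with 48 h PbLuc assay at 37 °C, 5% CO2; viability by CellTiter-Glo luminescence, normalized to controls.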
For `CCCn1cc(NC(=O)c2ccc(NC(=O)NC3CC3)cc2)ccc1=O`, the cytotoxicity at 10 µM came out at 1.93%.

Turning to `O=C([C@H]1C[C@H]2CN(c3ncc(F)cn3)C[C@@H]1O2)N1CCCC1`, the cytotoxicity at 10 µM was -115%.

For the compound `c1cnc(N2CC3(CCN(Cc4cccnc4)C3)C2)nc1`, the cytotoxicity at 10 µM is -4.87%.

`Cc1cc(C)n2c(CNCc3ccc(OC(F)F)cc3)cnc2n1`: the cytotoxicity at 10 µM was -145%.

With `CC(CCNC(=O)N(C)CC1CCOCC1)N1CCCCC1` (stereo unspecified), the cytotoxicity at 10 µM amounted to 8.63%.

In the case of `CC(C)(C)c1ncc(C(=O)NCCS(N)(=O)=O)s1`, the cytotoxicity at 10 µM is -9.58%.

Consider `CSCCC(C)NC(=O)c1cccc(-c2n[nH]c(C)n2)c1` (stereo unspecified), for which the cytotoxicity at 10 µM was determined as 1.31%.

In the case of `O=C(c1ccoc1)N1CCC(Nc2cccnn2)CC1`, the cytotoxicity at 10 µM was -5.85%.

For `CN(C)CCN1CCCC12CCN(C(=O)c1ccncc1)CC2`, the cytotoxicity at 10 µM was 6.29%.

Regarding `CC1CCCN(C(=O)c2cn(-c3ccc(C(F)(F)F)cn3)nn2)C1` (stereo unspecified), the cytotoxicity at 10 µM is -51.3%.

In the case of `CCOn1c(SC(C)C)nc2ccccc2c1=O`, the cytotoxicity at 10 µM is -5.36%.

For `O=C(c1ccccc1)N1C[C@@H]2CCCO[C@@H]2[C@H](N2CCOCC2)C1`, the cytotoxicity at 10 µM was -8.81%.

As to `COc1ccc(C(=O)N2CCC(Nc3cccnn3)CC2)c(OC)c1`, the cytotoxicity at 10 µM was found to be 4.67%.

As to `Cn1nnnc1SCCNC1CCN(c2ccc3c(c2)OCO3)CC1`, the cytotoxicity at 10 µM was 3.07%.

In the case of `CC(C)n1nc2c(cc1=O)CN(CCOc1ccccc1C#N)CC2`, the cytotoxicity at 10 µM came out at 13.7%.

For `CS(=O)(=O)N1CCCC(c2nc(-c3ccccc3)c[nH]2)C1` (stereo unspecified), the cytotoxicity at 10 µM came out at 2.44%.

On to `O=C(C1CC(=O)N(c2ccccc2Br)C1)N1CCCCCC1` (stereo unspecified), for which the cytotoxicity at 10 µM came out at 8.52%.

Turning to `CC1CCCCN1CCNC(=O)c1ccn(-c2ccc(F)cc2)n1` (stereo unspecified), the cytotoxicity at 10 µM is -1.91%.

With `Cc1nc(-c2ccsc2)ccc1C(=O)NCCCN1CCOCC1`, the cytotoxicity at 10 µM was -13.9%.

As to `Cc1ccc(S(=O)(=O)N2CCC(S(C)(=O)=O)CC2)cc1C`, the cytotoxicity at 10 µM turned out to be 2.59%.

On to `Cc1ncc(CNCC2CCC(C(N)=O)CC2)n1-c1ccccc1` (stereo unspecified), for which the cytotoxicity at 10 µM is -12.9%.

As to `CC(=O)NC(CC(=O)Nc1nc(C)c(C)s1)c1ccccc1` (stereo unspecified), the cytotoxicity at 10 µM worked out at 3.78%.

As to `O=C(C1CCCCC1)N1CC2(CCNCC2)C1`, the cytotoxicity at 10 µM is -8.58%.

In the case of `COc1ccc(NC(=O)c2ccc(CN3CC[C@H](O)C3)cc2)c(OC)n1`, the cytotoxicity at 10 µM was determined as 6.21%.

As to `CN1CCN(c2ncnc3c2CCN(C(=O)c2cccn2C)CC3)CC1`, the cytotoxicity at 10 µM was -71%.

For `N#Cc1ccsc1C(=O)N1CCCN(Cc2cscn2)CC1`, the cytotoxicity at 10 µM is 3.48%.

`COCC(C)NC(=O)c1nnn(-c2ccc(OC)cc2)n1` (stereo unspecified): the cytotoxicity at 10 µM is 1.87%.

Turning to `COc1ccc(-n2nc(C(C)=O)c(C(C)=O)c2C)cc1Cl`, the cytotoxicity at 10 µM was -0.145%.

On to `Cc1cn2c(n1)CCC(NS(=O)(=O)c1ccc(C)s1)C2` (stereo unspecified), for which the cytotoxicity at 10 µM was found to be 12.9%.

Take `Cc1nc(CN2C[C@@H]3CCCO[C@@H]3[C@H](NC(=O)CC3CC3)C2)cs1`: the cytotoxicity at 10 µM turned out to be 9.2%.

`Cn1cccc1C(=O)N1CCC2(CCCN2S(C)(=O)=O)CC1`: the cytotoxicity at 10 µM was determined as 5.13%.

Consider `CCOC(C)c1noc(CN2CCN(CC3CCCC3)CC2)n1` (stereo unspecified), for which the cytotoxicity at 10 µM was -13.2%.

With `CC1(C)CN=C(N2CCN(CC3CCCO3)CC2)S1` (stereo unspecified), the cytotoxicity at 10 µM was -8.41%.

As for `Cc1cc(C(=O)N2CC[C@@]3(C[C@@H](NS(C)(=O)=O)CCO3)C2)no1`, the cytotoxicity at 10 µM is -61.1%.

In the case of `CN(C)CCOCc1nnc2n1CCN(CC1CC1)CC2`, the cytotoxicity at 10 µM was -4.87%.

In the case of `NC(=O)C1CCN(C(=O)NCCNc2ccccn2)CC1`, the cytotoxicity at 10 µM is -12.8%.

On to `CNC(=O)C(CC(C)C)NC(=O)c1cccc(-c2n[nH]c(C)n2)c1` (stereo unspecified), for which the cytotoxicity at 10 µM was found to be 9.04%.

In the case of `Cc1cccn2c(=O)cc(OC(=O)c3ccccc3Cl)nc12`, the cytotoxicity at 10 µM was 10.7%.

Turning to `COC[C@@H]1CC[C@H]2[C@H](CCN2S(=O)(=O)Cc2ccccc2)O1`, the cytotoxicity at 10 µM was 7.43%.

Turning to `CN(C1CCCCC1)S(=O)(=O)N1CCN(Cc2ccco2)CC1`, the cytotoxicity at 10 µM was -81.7%.

Turning to `COc1ncc(-c2ccc(O)cc2)c(OC)n1`, the cytotoxicity at 10 µM was -2.42%.

Regarding `CCn1nc(C)c2nc(C(C)C)nc(N3CCN(C)CC3)c21`, the cytotoxicity at 10 µM was -2.45%.

Consider `O=C(c1cnccn1)N1CCN2C[C@H](Oc3cccc(F)c3)C[C@H]2C1`, for which the cytotoxicity at 10 µM amounted to 11.7%.

As to `CCOCCCC(=O)Nc1c(-c2ccc(F)cc2)ncn1C`, the cytotoxicity at 10 µM was -9.19%.

On to `Cc1nc(-c2c(-c3ccccc3)ncn2CCCN2CCOCC2)c[nH]1`, for which the cytotoxicity at 10 µM is -6.76%.

For the compound `CCc1nnc(NC(=O)CCN2CC=C(c3cnn(C)c3)CC2)s1`, the cytotoxicity at 10 µM was found to be 2.66%.

Take `CCc1ccc(C(=O)NC(C)c2ccc(S(C)(=O)=O)c(F)c2)o1` (stereo unspecified): the cytotoxicity at 10 µM is 17.2%.

Take `Cc1cc(C)n(CC2CCCN2C(=O)c2ccc3[nH]c(=O)[nH]c3c2)n1` (stereo unspecified): the cytotoxicity at 10 µM came to 3.18%.

`CCOCc1nc(-c2cccc(OC)c2OC)n(C2CCN(C)CC2)n1`: the cytotoxicity at 10 µM is -1.76%.

For the compound `COc1cc(N2CCCC(CO)(Cc3ccccc3F)C2)ncn1` (stereo unspecified), the cytotoxicity at 10 µM came out at 45.7%.

Take `CS(=O)(=O)NCc1cc(=O)n2c(n1)CN(CC1CC1)CCC2`: the cytotoxicity at 10 µM is -104%.

As for `CCOc1ccc(NC(C)=O)cc1S(=O)(=O)Nc1nnc(C)s1`, the cytotoxicity at 10 µM is -17.6%.

On to `CCC1CCCCN1CCNC(=O)N1CCN(Cc2ccon2)CC1` (stereo unspecified), for which the cytotoxicity at 10 µM is -2.01%.

Turning to `CN1CCN(C(=O)N2CCC3(CCCN(C4CCOCC4)C3=O)C2)CC1` (stereo unspecified), the cytotoxicity at 10 µM is -129%.

Take `O=C(c1cccc(=O)[nH]1)N(Cc1ccsc1)CC1CCCO1` (stereo unspecified): the cytotoxicity at 10 µM is -11.5%.

As for `CC(C)C(C(=O)N1CCN(Cc2ccccn2)CC1)n1cncn1` (stereo unspecified), the cytotoxicity at 10 µM was -14.5%.

Consider `CC(C)(C)C(=O)N1CC[C@H]2NC(=O)N(c3ccc(F)cc3)C(=O)[C@H]21`, for which the cytotoxicity at 10 µM was -1.72%.

As to `Cc1cccc(Nc2noc3c2CN(C(=O)c2ccn(C)n2)CC3)c1C`, the cytotoxicity at 10 µM is -0.61%.

For `CSCc1noc(CN2CC3(CCCC3)CC2=O)n1`, the cytotoxicity at 10 µM turned out to be 4.29%.

`COc1ncccc1CN1Cc2nnn(C)c2C(COCC2CC2)C1` (stereo unspecified): the cytotoxicity at 10 µM is 12.4%.

On to `Cc1ccc(C2NC(=O)c3cc(C(C)C)sc3N2)cc1` (stereo unspecified), for which the cytotoxicity at 10 µM is 7.96%.

Turning to `CSCC(=O)N1CCc2c(cnc(C)c2-c2noc(-c3ccco3)n2)C1`, the cytotoxicity at 10 µM was 2.93%.

With `Cc1ccc(CNC(=O)N2CCOCC2C2CC2)cc1F` (stereo unspecified), the cytotoxicity at 10 µM worked out at 10.4%.

Turning to `CC(C)Oc1ccc(CNC(=O)CCN2C(=O)CCC2=O)cc1F`, the cytotoxicity at 10 µM is -7.27%.

Take `COCC(=O)N1CCC2(CC1)CC(OC)c1ccc(F)cc12` (stereo unspecified): the cytotoxicity at 10 µM was -134%.

Consider `Cn1nc(N2CCCC(C(=O)Nc3nccs3)C2)ccc1=O` (stereo unspecified), for which the cytotoxicity at 10 µM is 3.19%.

For the compound `CC(O)(CNc1ccccn1)c1ccccc1` (stereo unspecified), the cytotoxicity at 10 µM is -44.3%.

As to `Cc1cccc(N2CCN(CCC(=O)NCc3cccnc3)CC2)c1`, the cytotoxicity at 10 µM is -9.2%.

With `CN(C)c1no[n+]([O-])c1-c1ccccc1`, the cytotoxicity at 10 µM amounted to 15.8%.

Regarding `Cc1cc(N2CCCN3CCC[C@H]3C2)n2nc(C)c(C)c2n1`, the cytotoxicity at 10 µM worked out at 4.37%.

With `CCOc1cccc(COC(=O)c2ccc(F)cn2)n1`, the cytotoxicity at 10 µM amounted to 0.296%.
